# Data published in ChEMBL document CHEMBL4351026, “Antifungal activity, mode of action variability, and subcellular distribution of coumarin-based antifungal azoles” (Eur J Med Chem, 2019).
# Activity calls are given as the source filed them. The calls are words filed in the database; no cut-off is given here.
# Columns and labels:
# Nakaseomyces glabratus [1] = test: Antifungal activity against Candida glabrata 192 assessed as reduction in fungal cell growth incubated for 48 hrs by MTT based broth double dilution method; assay type: functional; conditions: Nakaseomyces glabratus, 192, 48 h
# Procedure, shortened: (§1)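 Broth double-dilution in Casitone broth. Starter cultures were grown 24 or 48 h at 37 °C, 5% CO₂, diluted 1:100, and added to serial two-fold dilutions at 64 to 0.007 µg/mL. Final inoculum was 5 x 10^4 to 5 x 10^5 CFU/mL; DMSO was 0.0012–1.3%. Plates were incubated at 37 °C, 5% CO₂, then MTT was added for 2 h. MIC followed CLSI M27-A3. Triplicates, two independent experiments.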
# Candida albicans [2] = test: Antifungal activity against Candida albicans SN152 assessed as zone inhibition at 25 ug incubated for 24 hrs by disk diffusion method; assay type: functional, organism-based
# Procedure, shortened: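 Strains were streaked on YPD agar and grown at 30 °C: 24 h for parental SN152, 48 h for the erg11ΔΔ erg3ΔΔ mutant. Colonies were suspended in PBS and adjusted to OD 0.02 (SN152) or 0.03 (mutant), then spread on Casitone plates. A 6-mm disk loaded with 25 µg compound was placed centrally. Plates were incubated at 30 °C and photographed after 24 h.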
# Candida albicans [3] = test: Antifungal activity against Candida albicans SN152 assessed as reduction in fungal cell growth incubated for 24 hrs by MTT based broth double dilution method; assay type: functional; conditions: SN152, 24 h; procedure, shortened: as §1
# Candida dubliniensis = test: Antifungal activity against Candida dubliniensis T-99 assessed as reduction in fungal cell growth incubated for 24 hrs by MTT based broth double dilution method; assay type: functional; conditions: T-99, 24 h; procedure, shortened: as §1
# Candida albicans [4] = test: Antifungal activity against Candida albicans SN152 assessed as reduction in fungal cell growth incubated for 48 hrs by MTT based broth double dilution method; assay type: functional; conditions: SN152, 48 h; procedure, shortened: as §1
# [5] = system: Meyerozyma guilliermondii; test: Antifungal activity against Candida guilliermondii T-47 assessed as reduction in fungal cell growth incubated for 24 hrs by MTT based broth double dilution method; assay type: functional; conditions: T-47, 24 h; procedure, shortened: as §1
# Candida albicans [6] = test: Antifungal activity against Candida albicans ATCC 90028 assessed as reduction in fungal cell growth incubated for 24 hrs by MTT based broth double dilution method; assay type: functional; conditions: ATCC 90028, 24 h; procedure, shortened: as §1
# Candida parapsilosis [7] = test: Antifungal activity against Candida parapsilosis ATCC 90018 assessed as reduction in fungal cell growth incubated for 24 hrs by MTT based broth double dilution method; assay type: functional; conditions: Lodderomyces parapsilosis, ATCC 90018, 24 h; procedure, shortened: as §1
# Candida albicans [8] = test: Antifungal activity against ERG11/ERG3 knocked out Candida albicans SN152 assessed as zone of inhibition at 25 ug […] by disk diffusion method; assay type: functional, organism-based
# Cytochrome P450 3A4 = Cytochrome P450 3A4 (Homo sapiens, UniProt P08684); test: Inhibition of recombinant human CYP3A4 using Luciferin-PPXE as substrate preincubated for 10 mins followed by NADPH addition measured after 15 mins by luminometric method; assay type: ADME
# Procedure, shortened: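 P450-Glo luminescent assay, Luciferin-PPXE substrate. Compound was mixed with membranes containing recombinant human CYP3A4; controls were vehicle with membranes lacking CYP3A4. After 10 min preincubation at 37 °C, NADPH regeneration reagent was added and the mixture kept 15 min at 37 °C. Luciferin detection reagent stopped the reaction; after 20 min at room temperature, luminescence was read. Duplicates.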
# [9] = Drug distribution in Candida albicans SN152 assessed as subcellular compound distribution at 10 uM incubated for 60 mins by fluorescent imaging analysis; assay type: ADME; conditions: 1 h
# Procedure, shortened: (§2)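 Yeast were grown overnight at 30 °C in YPD liquid, diluted 1:10, and grown 2 h at 30 °C to log phase. Fluorescent azole was added at 10 µM final and incubated 60 min in the dark. Cells were washed once in PBS and imaged on slides in bright field and fluorescence (ex 427 nm, em 510 nm).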
# Candida albicans [10] = test: Antifungal activity against Candida albicans ATCC 90028 assessed as reduction in fungal cell growth incubated for 48 hrs by MTT based broth double dilution method; assay type: functional; conditions: ATCC 90028, 48 h; procedure, shortened: as §1
# Nakaseomyces glabratus [11] = test: Antifungal activity against Candida glabrata 192 assessed as reduction in fungal cell growth incubated for 24 hrs by MTT based broth double dilution method; assay type: functional; conditions: Nakaseomyces glabratus, 192, 24 h; procedure, shortened: as §1
# [12] = Drug distribution in Candida glabrata 2001 assessed as subcellular compound distribution at 10 uM incubated for 60 mins by fluorescent imaging analysis; assay type: ADME; conditions: nakaseomyces glabratus, 1 h; procedure, shortened: as §2
# Candida albicans [13] = test: Antifungal activity against Candida albicans P-87 assessed as reduction in fungal cell growth incubated for 24 hrs by MTT based broth double dilution method; assay type: functional; conditions: P-87, 24 h; procedure, shortened: as §1
# Candida parapsilosis [14] = test: Antifungal activity against Candida parapsilosis ATCC 22019 assessed as reduction in fungal cell growth incubated for 24 hrs by MTT based broth double dilution method; assay type: functional; conditions: Lodderomyces parapsilosis, ATCC 22019, 24 h; procedure, shortened: as §1
# Nakaseomyces glabratus [15] = test: Antifungal activity against Candida glabrata ATCC 66032 assessed as reduction in fungal cell growth incubated for 48 hrs by MTT based broth double dilution method; assay type: functional; conditions: ATCC 66032, 48 h; procedure, shortened: as §1
# Nakaseomyces glabratus [16] = test: Antifungal activity against Candida glabrata ATCC 66032 assessed as reduction in fungal cell growth incubated for 24 hrs by MTT based broth double dilution method; assay type: functional; conditions: ATCC 66032, 24 h; procedure, shortened: as §1
# Nakaseomyces glabratus [17] = test: Antifungal activity against Candida glabrata ATCC 2001 assessed as reduction in fungal cell growth incubated for 24 hrs by MTT based broth double dilution method; assay type: functional; conditions: ATCC 2001, 24 h; procedure, shortened: as §1
# [18] = Cytotoxicity against human HepG2 cells assessed as reduction in cell viability at 5 to 50 uM incubated for 24 hrs by XTT assay relative to control; assay type: cell-based; conditions: read-out: INH
# Procedure, shortened: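 HepG2 cells were maintained in RPMI with 15% FBS, 1% NEAA, 1% pyruvate and pen-strep-nystatin at 37 °C and 5% CO2. 4000 cells/well were plated on poly-D-lysine coating and given fresh medium after 24 h. Compounds were dosed at 5–50 µM from 1 mM stocks in 10% DMSO/0.3% Tween/PBS and incubated 24 h. Viability was read by XTT (2 h, 37 °C) at 475 nm against 660 nm.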
# HEK-293T [19] = test: Cytotoxicity against human HEK293T cells assessed as reduction in cell viability at 5 to 50 uM incubated for 24 hrs by XTT assay; assay type: cell-based
# Procedure, shortened: (§3)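 HEK-293T were grown in DMEM with 10% FBS; HepG2 in RPMI with 15% FBS; both at 37 °C, 5% CO₂. Cells (4000 HepG2 or 7000 HEK-293T per well) were seeded on poly-D-lysine wells. After 24 h the medium was renewed and compounds added at 5–50 µM from 1 mM stocks in 10% DMSO/0.3% Tween/PBS. After 24 h more, XTT was added for 2 h at 37 °C; absorbance was read at 475 nm against 660 nm reference.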
# HepG2 = test: Cytotoxicity against human HepG2 cells assessed as reduction in cell viability at 5 to 50 uM incubated for 24 hrs by XTT assay; assay type: cell-based; conditions: hepg2, 24 h; procedure, shortened: as §3
# [20] = (§4) Cytotoxicity against human HEK293T cells assessed as reduction in cell viability at 5 to 50 uM incubated for 24 hrs by XTT assay relative to control; assay type: cell-based, HEK-293T; conditions: HEK293T cells, read-out: INH
# Procedure, shortened: (§5)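 HEK-293T cells were grown in DMEM with 10% FBS, 1% NEAA, 1% pyruvate and pen-strep-nystatin at 37 °C and 5% CO2. 7000 cells/well were seeded on poly-D-lysine-coated wells. After 24 h the medium was renewed and compounds were added at 5–50 µM from 1 mM stocks in 10% DMSO/0.3% Tween/PBS. After 24 h, XTT was added for 2 h at 37 °C, with absorbance read at 475 nm (reference 660 nm).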
# HEK-293T [21] = test: as §4; assay type: cell-based; conditions: hek-293t, 24 h, 50 µM; procedure, shortened: as §5
# Sequence of Cytochrome P450 3A4 (P08684 whole entry): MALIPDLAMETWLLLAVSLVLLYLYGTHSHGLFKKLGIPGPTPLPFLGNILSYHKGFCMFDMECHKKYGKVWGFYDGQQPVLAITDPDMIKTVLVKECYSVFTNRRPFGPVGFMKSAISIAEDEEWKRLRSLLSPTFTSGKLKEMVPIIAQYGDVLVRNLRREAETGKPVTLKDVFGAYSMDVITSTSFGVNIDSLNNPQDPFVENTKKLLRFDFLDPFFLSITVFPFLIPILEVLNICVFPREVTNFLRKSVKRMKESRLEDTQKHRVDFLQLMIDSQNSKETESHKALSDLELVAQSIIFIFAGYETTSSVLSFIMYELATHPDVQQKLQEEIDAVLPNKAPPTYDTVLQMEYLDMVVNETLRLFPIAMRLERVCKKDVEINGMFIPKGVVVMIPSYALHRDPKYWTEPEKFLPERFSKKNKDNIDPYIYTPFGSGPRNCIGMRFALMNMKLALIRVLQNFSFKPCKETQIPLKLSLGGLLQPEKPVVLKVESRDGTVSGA
SMILES,MIC (Nakaseomyces glabratus [1]),inhibition zone (IZ) (Candida albicans [2]),MIC (Candida albicans [3]),MIC (Candida dubliniensis),MIC (Candida albicans [4]),MIC [5],MIC (Candida albicans [6]),MIC (Candida parapsilosis [7]),inhibition zone (IZ) (Candida albicans [8]),IC50 (Cytochrome P450 3A4),MIC (Candida albicans [10]),MIC (Nakaseomyces glabratus [11]),MIC (Candida albicans [13]),MIC (Candida parapsilosis [14]),MIC (Nakaseomyces glabratus [15]),MIC (Nakaseomyces glabratus [16]),MIC (Nakaseomyces glabratus [17]),"cytotoxicity at 24 h, up to 50 µM [18]",Activity (HEK-293T [19]),Activity (HepG2),other results
CCN(CC)c1ccc2cc(C(=O)NCC(O)(Cn3cncn3)c3ccc(F)cc3F)c(=O)oc2c1 (racemic),> 64 µg/mL,Active,0.03 µg/mL,1 µg/mL,0.125 µg/mL,1 µg/mL,0.06 µg/mL,0.125 µg/mL,inactive,1020 nM,0.125 µg/mL,8 µg/mL,0.06 µg/mL,1 µg/mL,> 64 µg/mL,4 µg/mL,16 µg/mL,,,,Drug uptake [9]: Active; Drug uptake [12]: Active
CCN(CC)c1ccc2cc(C(=O)NCC(O)(Cn3cncn3)c3ccc(Cl)cc3Cl)c(=O)oc2c1 (racemic),> 64 µg/mL,Active,0.03 µg/mL,0.5 µg/mL,0.06 µg/mL,0.25 µg/mL,0.03 µg/mL,0.06 µg/mL,inactive,351 nM,0.06 µg/mL,4 µg/mL,0.03 µg/mL,0.5 µg/mL,> 64 µg/mL,4 µg/mL,16 µg/mL,< 40%,Non-Toxic,Non-Toxic,"cytotoxicity at 24 h, up to 50 µM [20]: < 40%"
CCC(CC)Oc1ccc2cc(C(=O)NCC(O)(Cn3cncn3)c3ccc(Cl)cc3Cl)c(=O)oc2c1 (racemic),> 64 µg/mL,,0.06 µg/mL,0.5 µg/mL,0.06 µg/mL,0.5 µg/mL,0.06 µg/mL,0.25 µg/mL,,≥ 2500 nM,0.06 µg/mL,2 µg/mL,0.03 µg/mL,0.5 µg/mL,> 64 µg/mL,> 64 µg/mL,> 64 µg/mL,< 40%,Non-Toxic,Non-Toxic,"cytotoxicity at 24 h, up to 50 µM [20]: < 40%"
CCN(CC)c1ccc2cc(C(=O)NCC(O)(Cn3ccnc3)c3ccc(Cl)cc3Cl)c(=O)oc2c1 (racemic),1 µg/mL,,0.03 µg/mL,0.25 µg/mL,0.06 µg/mL,0.125 µg/mL,0.015 µg/mL,0.015 µg/mL,,127 nM,0.03 µg/mL,0.25 µg/mL,0.03 µg/mL,0.06 µg/mL,> 64 µg/mL,4 µg/mL,2 µg/mL,< 40%,Toxic,Toxic,"cytotoxicity at 24 h, up to 50 µM [20]: < 40%"
CCN(CC)c1ccc2cc(C(=O)NCC(O)(Cn3ccnc3)c3ccc(F)cc3F)c(=O)oc2c1 (racemic),4 µg/mL,Active,0.06 µg/mL,0.5 µg/mL,0.125 µg/mL,0.5 µg/mL,0.015 µg/mL,0.015 µg/mL,Active,1310 nM,0.06 µg/mL,2 µg/mL,0.06 µg/mL,0.125 µg/mL,32 µg/mL,8 µg/mL,8 µg/mL,,,,Drug uptake [9]: Active; Drug uptake [12]: Active
CCC(CC)Oc1ccc2cc(C(=O)NCC(O)(Cn3ccnc3)c3ccc(Cl)cc3Cl)c(=O)oc2c1 (racemic),1 µg/mL,,0.06 µg/mL,0.25 µg/mL,0.06 µg/mL,0.25 µg/mL,0.03 µg/mL,0.125 µg/mL,,251 nM,0.06 µg/mL,0.5 µg/mL,0.06 µg/mL,0.5 µg/mL,> 64 µg/mL,2 µg/mL,2 µg/mL,< 40%,Non-Toxic,Non-Toxic,"cytotoxicity at 24 h, up to 50 µM [20]: < 40%"
OC(Cn1cncn1)(Cn1cncn1)c1ccc(F)cc1F [FLUCONAZOLE],8 µg/mL,Active,0.25 µg/mL,4 µg/mL,1 µg/mL,4 µg/mL,0.5 µg/mL,1 µg/mL,inactive,,0.5 µg/mL,8 µg/mL,0.25 µg/mL,2 µg/mL,> 64 µg/mL,64 µg/mL,64 µg/mL,< 40%,Non-Toxic,Non-Toxic,"cytotoxicity at 24 h, up to 50 µM [20]: < 40%"
C[C@@H](c1ncncc1F)[C@](O)(Cn1cncn1)c1ccc(F)cc1F [VORICONAZOLE],0.25 µg/mL,Active,0.007 µg/mL,0.06 µg/mL,0.007 µg/mL,0.06 µg/mL,0.007 µg/mL,0.015 µg/mL,inactive,,0.007 µg/mL,0.125 µg/mL,0.007 µg/mL,0.03 µg/mL,4 µg/mL,0.5 µg/mL,2 µg/mL,< 40%,,,Activity (HEK-293T [21]): < 40%
